Test results from ChEMBL document CHEMBL1123532, “Conformationally defined adrenergic agents. 3. Modifications to the carbocyclic ring of 5,6-dihydroxy-1-(2-imidazolinyl)tetralin: improved separation of alpha 1 and alpha 2 adrenergic activities” (J Med Chem, 1986).
Where “and” joins values, the source holds several entries; their conditions need not be identical. Equal values may be shown once. Calls of active or inactive are those of the source. The calls are words filed in the database; no cut-off is given here.

What was measured:
[1] = target: T1, Adrenergic receptor alpha-1 (Homo sapiens) (UniProt P35348+P25100+P35368); assay: Compound was evaluated for alpha-1 adrenergic receptor activity in isolated rabbit aortic tissue, effective dose (CPD); IA=Inactive; conditions: Oryctolagus cuniculus; target entry is the homologue from another species
Procedure, shortened: (§1)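 Helical aortic strip in Krebs buffer (pH 7.4) at 2 g initial tension, equilibrated 1 h with four washes; isometric contraction recorded. Cumulative norepinephrine curve (1 × 10^-8 to 1 × 10^-3 M), each step to plateau; washes every 10-15 min for 60-90 min, tension reset to 2 g, then cumulative test-compound curve in the same tissue. Molar ED50 values; index (ED50 NE/ED50 CPD) computed per experiment.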

[2] = target: T2, Adrenergic receptor alpha-2 (Homo sapiens) (UniProt P08913+P18825+P18089); assay: Compound was evaluated for alpha-2 adrenergic receptor activity in the phenoxybenzamine (PBZ) - pretreated dog saphenous vein, effective dose of norepinephrine (NE); assay type: tissue-based; conditions: Canis lupus familiaris, target entry is the homologue from another species
Procedure, shortened: (§2)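 Beagle lateral saphenous vein rings (3-4 mm, either sex) in bicarbonate buffer with cocaine, hydrocortisone and propranolol, gassed with 95% O2/5% CO2 at 37 °C, pH 7.45, under 2 g. After maximal NE (1 × 10^-4 M) contraction and 60 min wash, exposed to phenoxybenzamine 1 × 10^-7 M for 30 min, then washed 60 min. Control cumulative NE curve, washout, then test-compound curve in the same tissue. Molar ED50 from isometric contraction.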

[3] = Compound was evaluated for the percent of maximum response of the tissue to NE; IA=Inactive; assay type: functional
[4] = target: T1, Adrenergic receptor alpha-1 (Homo sapiens); assay: Compound was evaluated for alpha-1 adrenergic activity in isolated rabbit aortic tissue, effective dose of norepinephrine (NE); assay type: tissue-based; conditions: Oryctolagus cuniculus; Aorta; target entry is the homologue from another species; procedure, shortened: as §1
[5] = target: T2, Adrenergic receptor alpha-2 (Homo sapiens); assay: Compound was evaluated for alpha-2 adrenergic receptor activity in the phenoxybenzamine (PBZ) - pretreated dog saphenous vein, effective dose (CPD); assay type: tissue-based; conditions: Canis lupus familiaris, target entry is the homologue from another species; procedure, shortened: as §2
[6] = target: T1, Adrenergic receptor alpha-1 (Homo sapiens); assay: Compound was evaluated for alpha-1 adrenergic receptor activity in isolated rabbit aortic tissue, effective dose (CPD); conditions: Oryctolagus cuniculus; target entry is the homologue from another species
Procedure, shortened: (§3)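 Helical aortic strip in 10-mL bath of Krebs buffer, pH 7.4, under 2 g initial tension and equilibrated 1 h with four washes. Cumulative norepinephrine curve run from 1 × 10^-8 to 1 × 10^-3 M, each response allowed to plateau. After washout, tension reset to 2 g and a cumulative test-compound curve run in the same tissue. Isometric contraction recorded; molar ED50 taken for each.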

[7] = target: T1, Adrenergic receptor alpha-1 (Homo sapiens); assay: Compound was evaluated for alpha-1 adrenergic receptor activity in isolated rabbit aortic tissue, effective dose of norepinephrine (NE); conditions: Oryctolagus cuniculus; target entry is the homologue from another species; procedure, shortened: as §3
[8] = Compound was evaluated for the percent of maximum response of the tissue to NE; assay type: functional
[9] = target: T1, Adrenergic receptor alpha-1 (Homo sapiens); assay: Compound was evaluated for alpha-1 adrenergic activity in isolated rabbit aortic tissue, effective dose (CPD); assay type: tissue-based; conditions: Oryctolagus cuniculus; Aorta; target entry is the homologue from another species; procedure, shortened: as §3
[10] = target: T2, Adrenergic receptor alpha-2 (Homo sapiens); assay: Compound was evaluated for alpha-2 adrenergic receptor activity in the phenoxybenzamine (PBZ) - pretreated dog saphenous vein, effective dose (CPD); Inactive; assay type: tissue-based; conditions: Canis lupus familiaris, target entry is the homologue from another species; procedure, shortened: as §2
[11] = target: T2, Adrenergic receptor alpha-2 (Homo sapiens); assay: Compound was evaluated for alpha-2 adrenergic receptor activity in the phenoxybenzamine (PBZ) - pretreated dog saphenous vein, effective dose (CPD); inactive; assay type: tissue-based; conditions: Canis lupus familiaris, target entry is the homologue from another species

Structure (SMILES)	ED50 [1]	ED50 [2] [nM]	Emax [3]	ED50 [4] [nM]	ED50 [5]	ED50 [6] [nM]	ED50 [7] [nM]	Emax [8]	ED50 [9] [nM]	ED50 [10]	ED50 [11]
Oc1ccc2c(c1O)CC[C@@H](c1ccccc1)[C@@H]2C1=NCCN1	inactive	519	inactive	73	inactive						
Oc1ccc2c(c1O)OCC[C@@H]2C1=NCCN1		720			35 nM	35	67	118 and 107			
C[C@@H]1CCc2c(ccc(O)c2O)[C@H]1C1=NCCN1		560			4500 nM		48		4390		
CC1(C)CC[C@H](C2=NCCN2)c2ccc(O)c(O)c21		1240	inactive			284	125	100		inactive	
C[C@]1(C2=NCCN2)CCCc2c1ccc(O)c2O		924			6100 nM	16600	41	69 and 76			
Oc1ccc2c(c1O)SCC[C@@H]2C1=NCCN1		526			19 nM	20	219	129 and 105			
Oc1ccc2c(c1O)CCCC2C1=NCCN1 (stereo unspecified)		720			5 nM	17	140	114 and 102			
CCC1(CC)CC[C@H](C2=NCCN2)c2ccc(O)c(O)c21		603	inactive			47000	98	44			inactive
